Data taken from ChEMBL document CHEMBL3804769, “Antibacterial Diamines Targeting Bacterial Membranes” (J Med Chem, 2016).

Columns and labels:
Pseudomonas aeruginosa [1] = assay: Antibacterial activity against Pseudomonas aeruginosa PAO1 ATCC 47085 at 0.5 times MIC99 after 24 hrs by checkerboard assay in presence of kanamycin; format: functional
In short: (§1)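 Checkerboard assay: compound serially diluted along one axis of a 96-well plate and antibiotic along the other, in LB. Each well inoculated with 2 × 10⁴ CFU and incubated 24 h at 37 °C. ΣFIC = FIC A + FIC B, where each FIC is the combination MIC99 divided by the MIC99 of that drug alone.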

Staphylococcus aureus [2] = assay: Bactericidal activity against Staphylococcus aureus RN4220 ATCC 35556 assessed as reduction in bacterial burden at 4 times MIC99; format: functional
Staphylococcus aureus [3] = assay: Antibacterial activity against methicillin-resistant Staphylococcus aureus clinical isolate 30253CA SPA type 7 after 24 hrs by microbroth dilution method; format: functional
In short: (§2)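 MRSA isolates from ICU surfaces, stored at −80 °C and grown in Mueller-Hinton broth. Overnight cultures diluted and added to serially diluted compound at ~10⁵ CFU/mL, broth microdilution. Plates incubated 24 h at 37 °C, growth read as absorbance at 620 nm. MIC99 taken as the lowest concentration giving complete growth inhibition.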

Caenorhabditis elegans = assay: Toxicity in adult L4/juvenile L1 stages of Caenorhabditis elegans N2 assessed as effect on viable eggs production at 64 ug/ml incubated for 96 hrs measured every 12 hrs; format: organism-based; details: in vivo
In short: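 C. elegans N2 maintained on NGM agar at 22 °C. Compound mixed into molten NGM agar at 64 μg/mL. L4 adults, L1 juveniles and synchronized eggs transferred onto test plates and kept 96 h at 22 °C. Checked every 12 h for death, development and egg production. Gentamicin and […] as controls.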

[4] = Selectivity index, ratio of CC50 for human A549 cells to MIC99 for Pseudomonas aeruginosa PAO1 ATCC 47085; format: toxicity, cell-based; details: read-out: Selectivity Index
In short: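 CC50: HEK293T/17 or A549 cells seeded at 10⁴ per well in DMEM with 10% FBS at 37 °C, 5% CO2. After 24 h, wells PBS-washed and serially diluted compound applied for 48 h, with viability read by MTS and CC50 taken by nonlinear regression. MIC99 by CLSI broth microdilution, overnight at 37 °C without shaking, from three independent tests. SI = CC50/MIC99.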

[5] = Cytotoxicity against human A549 cells after 48 hrs by MTS conversion assay; format: cell-based
In short: (§3)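 HEK293T/17 and A549 cells maintained in DMEM with 10% FBS at 37 °C, 5% CO2. Seeded at 10⁴ cells per well; after 24 h, washed with PBS and exposed to serially diluted compound for 48 h. Viability read by MTS conversion. CC50 obtained by nonlinear regression.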

[6] = Hemolytic activity in human RBC after 1 hr; format: ADME, cell-based, Erythrocyte; details: red blood cells
In short: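 Human red blood cells, stored at 4 °C, added to serially diluted compound and incubated 1 h at 37 °C without shaking. Plates centrifuged and supernatant absorbance read at 540 nm. Triton X-100 as positive control. HC50 is the concentration lysing 50% of cells.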

Pseudomonas aeruginosa [7] = assay: Antibacterial activity against Pseudomonas aeruginosa PAO1 ATCC 47085 incubated overnight by microbroth dilution method; format: functional
In short: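 Bacteria grown in LB medium. CLSI microbroth dilution in 96-well plates, overnight at 37 °C without shaking. MIC99 taken as the lowest concentration giving complete growth inhibition. Three independent determinations, reported as mean ± SD.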

Staphylococcus aureus [8] = assay: Antibacterial activity against methicillin-resistant Staphylococcus aureus clinical isolate 10082B SPA type 1 after 24 hrs by microbroth dilution method; format: functional; in short: as §2
[9] = Cytotoxicity against HEK293T/17 cells after 48 hrs by MTS conversion assay; format: cell-based, HEK-293T; details: human; in short: as §3
Staphylococcus aureus [10] = assay: Potentiation of kanamycin-induced antibacterial activity against Staphylococcus aureus RN4220 ATCC 35556 assessed as reduction in kanamycin MIC99 at 0.5 times MIC99 after 24 hrs by checkerboard assay relative to control; format: functional; in short: as §1

Cl.Cl.S=C(NCCCNCCCCCNCCCNC(=S)NCC(c1ccccc1)c1ccccc1)NCC(c1ccccc1)c1ccccc1
fractional inhibitory concentration index (FICI) (Pseudomonas aeruginosa [1]): 0.75 | Activity (Staphylococcus aureus [2]): >2 deltalog10CFU/ml | MIC99 (Staphylococcus aureus [3]): 1 µg/mL | Activity (Caenorhabditis elegans): Non-toxic | selectivity ratio [4]: 8 | CC50 at 48 h [5]: 64 µg/mL | HC50 at 1 h [6]: 64 µg/mL | MIC99 (Pseudomonas aeruginosa [7]): 8 µg/mL | MIC99 (Staphylococcus aureus [8]): 1 µg/mL | CC50 at 48 h [9]: 32 µg/mL | fold change (FC) (Staphylococcus aureus [10]): 8
